In ChEMBL document CHEMBL3421570, “Combinatorial Libraries As a Tool for the Discovery of Novel, Broad-Spectrum Antibacterial Agents Targeting the ESKAPE Pathogens” (J Med Chem, 2015):
≈ marks a conversion by molar mass, not a printed value. Calls of active or inactive are those of the source. No cut-off for these calls is given here.

How the values were obtained:
[1] = system: Klebsiella pneumoniae; assay: Bactericidal activity against Klebsiella pneumoniae after 24 hrs; assay type: functional
[2] = system: Enterococcus faecium; assay: Antimicrobial activity against Enterococcus faecium assessed as inhibition of microbial growth after 24 hrs; assay type: functional
How it was run: (§1)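 Broth microdilution against multidrug-resistant clinical ESKAPE isolates. Overnight cultures (TSB for Gram-positives, LB for Gram-negatives) diluted 1:1000 in fresh medium, compound in DMF (≤2.0% DMF) added at decreasing concentrations, 37°C.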

[3] = system: Acinetobacter baumannii; assay: Antimicrobial activity against Acinetobacter baumannii assessed as inhibition of microbial growth after 24 hrs; assay type: functional; how it was run: as §1
[4] = system: Pseudomonas aeruginosa; assay: Induction of spontaneous mutation in Pseudomonas aeruginosa at 2 to 10 MIC; assay type: functional, organism-based; conditions: 2 to 10 x MIC
[5] = system: Staphylococcus aureus; assay: Effect on bacterial density of methicillin-resistant Staphylococcus aureus at MIC measured over 2 hrs period by time kill assay; assay type: functional, organism-based
[6] = Selectivity index, ratio of IC50 for human A549 cells to MIC for Enterobacter cloacae
[7] = Selectivity index, ratio of IC50 for human A549 cells to MIC for Staphylococcus aureus
[8] = system: Acinetobacter baumannii; assay: Induction of spontaneous mutation in Acinetobacter baumannii at 2 to 10 MIC; assay type: functional, organism-based
[9] = system: Staphylococcus aureus; assay: Ratio of MIC for Staphylococcus aureus measured after 8 cycle passage to MIC for wild type Staphylococcus aureus; assay type: functional
[10] = system: Klebsiella pneumoniae; assay: Ratio of MIC for Klebsiella pneumoniae measured after 8 cycle passage to MIC for wild type Klebsiella pneumoniae; assay type: functional
[11] = system: Enterococcus faecium; assay: Antimicrobial activity against Enterococcus faecium assessed as inhibition of microbial growth at 45 uM after 24 hrs; assay type: functional, organism-based
How it was run: (§2)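 Broth microdilution single-concentration read: overnight cultures diluted 1:1000, compound in DMF (≤2.0%) added, 37°C for 24 h, growth inhibition scored visually by lack of turbidity; triplicate. Gram-positives grown in TSB, Gram-negatives in LB.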

[12] = system: Staphylococcus aureus; assay: Antimicrobial activity against Staphylococcus aureus USA300 strain FPR3757 infected in mouse model of lethal peritonitis assessed as mouse survival at 2 uM, im dosed 1 hr post infection and measured after 5 days post infection; assay type: functional, organism-based
How it was run: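 Mice, six per group, infected i.p. with 1 × 10^8 CFU ml−1 S. aureus USA300 FPR3757 in PBS with 5% mucin. Compound given i.m. at 2 μM 1 h later; vehicle 45% w/v (2-hydroxypropyl)-β-cyclodextrin in water i.v.; vancomycin i.v. as control. Monitored twice daily for 5 days, pre-moribund animals euthanized. Survival compared by log-rank test.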

[13] = Induction of hemolysis in human RBC at 10 uM incubated for 15 mins; assay type: cell-based, Erythrocyte; conditions: red blood cells, read-out: Activity
How it was run: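 Human RBCs from whole blood, resuspended 20% v/v in HA buffer (NaCl, CaCl2), compound 10 μM, 15 min at 37°C. Centrifuged 5,500 g for 1 min, supernatant OD543 read. Percent hemolysis against DMF vehicle (0%) and 1.0% Triton X-100 (100%); triplicate.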

[14] = system: Klebsiella pneumoniae; assay: Antimicrobial activity against Klebsiella pneumoniae assessed as inhibition of microbial growth after 24 hrs; assay type: functional; how it was run: as §1
[15] = system: Staphylococcus aureus; assay: Antimicrobial activity against Staphylococcus aureus assessed as inhibition of microbial growth after 24 hrs; assay type: functional; how it was run: as §1
[16] = Cytotoxicity against human A549 cells assessed as cell viability recovery up to 100 uM after 48 hrs by MTT assay; assay type: cell-based; conditions: read-out: Activity
How it was run: (§3)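 A549 cells grown in F-12K with L-glutamine, 10% FBS, 1% penicillin-streptomycin, seeded at 1.0 × 10^5 ml−1, allowed to adhere 24 h (37°C, 5% CO2), then exposed to compound in 45% w/v (2-hydroxypropyl)-β-cyclodextrin vehicle for 48 h. MTT 4 h, formazan solubilized in DMSO, absorbance 540 nm. Percent recovery versus vehicle-only; IC50 derived; at least three independent experiments.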

[17] = system: Staphylococcus aureus; assay: Bactericidal activity against methicillin-resistant Staphylococcus aureus assessed as cell survival recovery at MIC measured after drug wash out after 120 mins by time kill assay; assay type: functional
How it was run: (§4)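 MRSA from stationary phase was regrown 3 h in TSB and seeded at OD600 0.5. […] After 120 min, cells were centrifuged and washed, serially diluted and plated for CFU. Percent recovery is relative to no-drug controls.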

[18] = system: Acinetobacter baumannii; assay: Antibiofilm activity against Acinetobacter baumannii incubated for 24 hrs followed by biofilm resuspension in PBS and measured after 24 hrs; assay type: functional
How it was run: (§5)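 Biofilms grown 24 h in 96-well plates from overnight cultures standardized to OD600 0.5 in fresh medium (human serum only for S. aureus; TSB for Gram-positives, LB for Gram-negatives). Medium then replaced with fresh medium containing a concentration range above and below MIC, 37°C overnight. After 24 h biofilm resuspended in PBS, serially diluted, plated in duplicate, CFU counted after 24 h at 37°C. Activity relative to untreated; three technical replicates; MBEC50 reported.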

[19] = system: Enterobacter cloacae; assay: Antibiofilm activity against Enterobacter cloacae incubated for 24 hrs followed by biofilm resuspension in PBS and measured after 24 hrs; assay type: functional; how it was run: as §5
[20] = system: Staphylococcus aureus; assay: Antimicrobial activity against Staphylococcus aureus assessed as inhibition of microbial growth at 45 uM after 24 hrs; assay type: functional, organism-based; how it was run: as §2
[21] = system: Staphylococcus aureus; assay: Bactericidal activity against methicillin-resistant Staphylococcus aureus at MIC measured after drug wash out after 120 mins by time kill assay; assay type: functional; how it was run: as §4
[22] = Selectivity index, ratio of IC50 for human A549 cells to MIC for Enterococcus faecium
[23] = Selectivity index, ratio of IC50 for human A549 cells to MIC for Pseudomonas aeruginosa
[24] = system: A549; assay: Cytotoxicity against human A549 cells after 48 hrs by MTT assay; assay type: cell-based; conditions: A549, 48 h; how it was run: as §3
[25] = Selectivity index, ratio of IC50 for human A549 cells to MIC for Klebsiella pneumoniae
[26] = system: Enterobacter cloacae; assay: Ratio of MIC for Enterobacter cloacae measured after 8 cycle passage to MIC for wild type Enterobacter cloacae; assay type: functional
[27] = Cytotoxicity against human A549 cells assessed as cell viability recovery at 225 uM after 48 hrs by MTT assay; assay type: cell-based; conditions: read-out: Activity; how it was run: as §3
[28] = system: Acinetobacter baumannii; assay: Bactericidal activity against Acinetobacter baumannii after 24 hrs; assay type: functional
[29] = system: Enterobacter cloacae; assay: Bactericidal activity against Enterobacter cloacae after 24 hrs; assay type: functional
[30] = system: Enterobacter cloacae; assay: Antimicrobial activity against Enterobacter cloacae assessed as inhibition of microbial growth after 24 hrs; assay type: functional; how it was run: as §1
[31] = system: Pseudomonas aeruginosa; assay: Antimicrobial activity against Pseudomonas aeruginosa assessed as inhibition of microbial growth after 24 hrs; assay type: functional; how it was run: as §1
[32] = system: Klebsiella pneumoniae; assay: Antibiofilm activity against Klebsiella pneumoniae incubated for 24 hrs followed by biofilm resuspension in PBS and measured after 24 hrs; assay type: functional; how it was run: as §5
[33] = system: Pseudomonas aeruginosa; assay: Antimicrobial activity against Pseudomonas aeruginosa assessed as inhibition of microbial growth at 45 uM after 24 hrs; assay type: functional, organism-based; how it was run: as §2
[34] = system: Enterococcus faecium; assay: Bactericidal activity against Enterococcus faecium after 24 hrs; assay type: functional
[35] = system: Staphylococcus aureus; assay: Antibiofilm activity against Staphylococcus aureus incubated for 24 hrs followed by biofilm resuspension in PBS and measured after 24 hrs; assay type: functional; how it was run: as §5
[36] = system: Staphylococcus aureus; assay: Induction of spontaneous mutation in Staphylococcus aureus at 2 to 10 MIC; assay type: functional, organism-based
[37] = system: Acinetobacter baumannii; assay: Antimicrobial activity against Acinetobacter baumannii assessed as inhibition of microbial growth at 45 uM after 24 hrs; assay type: functional, organism-based; how it was run: as §2
[38] = system: Enterobacter cloacae; assay: Induction of spontaneous mutation in Enterobacter cloacae at 2 to 10 MIC; assay type: functional, organism-based
[39] = system: Pseudomonas aeruginosa; assay: Bactericidal activity against Pseudomonas aeruginosa after 24 hrs; assay type: functional
[40] = system: Klebsiella pneumoniae; assay: Antimicrobial activity against Klebsiella pneumoniae assessed as inhibition of microbial growth at 45 uM after 24 hrs; assay type: functional, organism-based; how it was run: as §2
[41] = system: Enterobacter cloacae; assay: Antimicrobial activity against Enterobacter cloacae assessed as inhibition of microbial growth at 45 uM after 24 hrs; assay type: functional, organism-based; how it was run: as §2
[42] = system: Acinetobacter baumannii; assay: Ratio of MIC for Acinetobacter baumannii measured after 8 cycle passage to MIC for wild type Acinetobacter baumannii; assay type: functional
[43] = system: Pseudomonas aeruginosa; assay: Antibiofilm activity against Pseudomonas aeruginosa incubated for 24 hrs followed by biofilm resuspension in PBS and measured after 24 hrs; assay type: functional; how it was run: as §5
[44] = Selectivity index, ratio of IC50 for human A549 cells to MIC for Acinetobacter baumannii
[45] = system: Enterococcus faecium; assay: Induction of spontaneous mutation in Enterococcus faecium at 2 to 10 MIC; assay type: functional, organism-based
[46] = system: Klebsiella pneumoniae; assay: Induction of spontaneous mutation in Klebsiella pneumoniae at 2 to 10 MIC; assay type: functional, organism-based
[47] = system: Enterococcus faecium; assay: Antibiofilm activity against Enterococcus faecium incubated for 24 hrs followed by biofilm resuspension in PBS and measured after 24 hrs; assay type: functional; how it was run: as §5

`CCCC[C@H]1CN(CCCC[C@H]2CNC(=N)N2CCc2cccc(C(F)(F)F)c2)C(=N)N1CCCCC1CCCCC1` gave an MBC90 [1] of 4 µM (≈ 2.36 µg/mL), an MIC [2] of 1.5 µM and an MIC [3] of 1.5 µM. For the same molecule, the Activity [4] was “inactive”, the Activity [5] was “inactive” and the “Selectivity Index” value [6] was 82. For the same molecule, the “Selectivity Index” value [7] was 82, the Activity [8] was “inactive” and the Ratio [9] was 2. The Ratio [10] was “<=8”, the “growth inhibition (GI)” value [11] was “Active” and the Activity [12] was “Active”. It also gave a hemolysis at 0.25 h, 10 µM [13] of 0.34%, an MIC [14] of 1.5 µM and an MIC [15] of 1.5 µM. For the same molecule, the viability at 48 h [16] was greater than 65%, the Survival [17] was 0.2% and the MBEC50 [18] was 16 µM. The MBEC50 [19] was 13 µM, the “growth inhibition (GI)” value [20] was “Active” and the “fold change (FC)” value [21] was 2.5. The “Selectivity Index” value [22] was 82, the “Selectivity Index” value [23] was 82 and the IC50 [24] was 125 µM. For the same molecule, the “Selectivity Index” value [25] was 82, the Ratio [26] was “<=8” and the viability at 48 h, 225 µM [27] was greater than 50%. For the same molecule, the MBC90 [28] was 2.8 µM (≈ 1.65 µg/mL), the MBC90 [29] was 4.1 µM (≈ 2.42 µg/mL) and the MIC [30] was 1.5 µM. The MIC [31] was 1.5 µM, the MBEC50 [32] was 4.7 µM and the “growth inhibition (GI)” value [33] was “Active”. For the same molecule, the MBC90 [34] was 1.7 µM (≈ 1 µg/mL), the MBEC50 [35] was 2.2 µM and the Activity [36] was “inactive”. The “growth inhibition (GI)” value [37] was “Active”, the Activity [38] was “inactive” and the MBC90 [39] was 2.3 µM (≈ 1.36 µg/mL). The “growth inhibition (GI)” value [40] was “Active”, the “growth inhibition (GI)” value [41] was “Active” and the Ratio [42] was “<=8”. For the same molecule, the MBEC50 [43] was 31 µM, the “Selectivity Index” value [44] was 82 and the Activity [45] was “inactive”. For the same molecule, the Activity [46] was “inactive” and the MBEC50 [47] was 29 µM.
